{"source": "PubChem BioAssay AID652279", "about": "(Broad Institute, 2013)"}
{"system": "T. cruzi CAI/72 in J774 macrophages, trypomastigote emergence, microscopy", "assay": "T. cruzi parasite clearance versus stasis, late-stage follow-up, mechanism study, imaging, CAI/72 strain, J774 macrophages, dry powder (AID 652279)", "details": "stronger effect = higher value", "outline": "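Material: Irradiated (9000 rad) J774 macrophages infected with T. cruzi CAI/72 / Buffer or medium: RPMI-1640, 5% FCS / Doses: compound replenished every 3 days, starting 24 h post-infection / Timing: 1 or 3 weeks dosing, then 31 or 17 days washout / Signal: daily light-microscopy check for trypomastigote emergence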"}
{"smiles": "CC(C)N1C[C@@H](CN(C)Cc2ccc(Cl)c(Cl)c2)Oc2c(NC(=O)c3ccncc3)cccc2C1=O", "slope of emergence day vs concentration": 6.07}
{"smiles": "CN(C)C(=O)c1cccc(-c2ccc([C@H]3[C@H](CO)N4CCCCN(C(=O)C5CCC5)C[C@@H]34)cc2)c1", "slope of emergence day vs concentration": 1.4}
{"smiles": "CC(C)N1C[C@@H](CN(C)CCc2ccc(Cl)c(Cl)c2)Oc2c(NC(=O)c3ccncc3)cccc2C1=O", "slope of emergence day vs concentration": 6.4}
{"smiles": "CC(C)N1C[C@@H](CN(C)Cc2ccc(Cl)cc2)Oc2c(NC(=O)c3ccncc3)cccc2C1=O", "slope of emergence day vs concentration": 2.21}
{"smiles": "CN(C)CC#Cc1cccc(-c2nc(C(=O)N[C@@H]3CCN(Cc4ccccc4)C3)cc3c2[C@@H](CCO)N(S(=O)C(C)(C)C)C3)c1", "note": "(stereo partly specified)", "slope of emergence day vs concentration": 2.02}
{"smiles": "CC(C)N1C[C@@H](CN(C)Cc2ccc(Cl)cc2)Oc2c(C(=O)Nc3ccncc3)cccc2C1=O", "slope of emergence day vs concentration": 4.59}
{"smiles": "CC(C)N1C[C@@H](CN(C)Cc2ccc(Cl)cc2)Oc2c(NC(=O)c3ccncc3)cc(F)cc2C1=O", "slope of emergence day vs concentration": 2.15}
{"smiles": "CC(C)N1C[C@@H](CN(C)CCc2ccc(Cl)cc2)Oc2c(NC(=O)c3ccncc3)cccc2C1=O", "slope of emergence day vs concentration": 6.07}
{"smiles": "CN(C)CC#Cc1cccc(-c2nc(C(=O)NCc3ccc4c(c3)OCO4)cc3c2[C@@H](CCO)N(S(=O)C(C)(C)C)C3)c1", "note": "(stereo partly specified)", "slope of emergence day vs concentration": 4.35}
{"smiles": "CC(C)N1C[C@@H](CN(C)Cc2ccc(Oc3ccccc3)cc2)Oc2c(NC(=O)c3ccncc3)cccc2C1=O", "slope of emergence day vs concentration": 5.84}
{"smiles": "CC(C)N1C[C@H](CN(C)Cc2ccc(Cl)cc2)Oc2c(NC(=O)c3ccncc3)cccc2C1=O", "slope of emergence day vs concentration": 2.02}
